Test results published in ChEMBL document CHEMBL3872226, “Evaluation of selected 3D virtual screening tools for the prospective identification of peroxisome proliferator-activated receptor (PPAR) γ partial agonists” (Eur J Med Chem, 2016).

Legend:
[1] = biological target: T1, Peroxisome proliferator-activated receptor gamma (Homo sapiens) (UniProt P37231); assay: Transactivation of GAL4-fused human PPARgamma ligand binding domain expressed in African green monkey COS7 cells at 10 uM after 42 hrs by dual luciferase reporter gene assay relative to pioglitazone; assay type: cell-based; conditions: COS-7
T1 sequence (whole entry): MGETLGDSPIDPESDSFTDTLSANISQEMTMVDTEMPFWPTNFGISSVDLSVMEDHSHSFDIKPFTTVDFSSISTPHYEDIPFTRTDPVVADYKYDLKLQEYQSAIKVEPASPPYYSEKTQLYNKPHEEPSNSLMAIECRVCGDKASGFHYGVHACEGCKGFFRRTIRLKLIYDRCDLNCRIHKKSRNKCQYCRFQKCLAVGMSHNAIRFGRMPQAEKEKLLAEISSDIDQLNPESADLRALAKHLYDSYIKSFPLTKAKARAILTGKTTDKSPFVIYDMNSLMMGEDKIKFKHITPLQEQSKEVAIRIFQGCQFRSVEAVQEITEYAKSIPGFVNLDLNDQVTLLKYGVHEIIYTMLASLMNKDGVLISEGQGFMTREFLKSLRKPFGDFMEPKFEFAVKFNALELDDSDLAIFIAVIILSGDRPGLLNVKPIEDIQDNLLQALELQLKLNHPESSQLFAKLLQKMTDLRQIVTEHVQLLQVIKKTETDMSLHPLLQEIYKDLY
In short: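 COS-7 cells seeded at 10^4 cells/well in DMEM with 10% FCS, grown 24 h at 37 °C, 5% CO2. Transiently transfected in serum- and antibiotic-free medium with pGal5-TK-Luc (30 ng), pGal4-PPARγ-LBD (3 ng) and pRenilla-CMV (1 ng). Compounds or DMSO vehicle added after 4 h, triplicates; dual-luciferase read after 42 h. Activation relative to pioglitazone.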

[2] = biological target: T1, Peroxisome proliferator-activated receptor gamma (Homo sapiens); assay: Displacement of Fluoromone from GST-tagged recombinant human PPARgamma ligand binding domain at 10 uM by LanthaScreen TR-FRET assay relative to pioglitazone
In short: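 Recombinant GST-tagged PPARγ LBD incubated with terbium-labelled anti-GST antibody and fluorescein-labelled pan-PPAR agonist Fluoromone (5 nM), triplicates; DMSO negative control, pioglitazone and telmisartan positive controls. TR-FRET read as 520/495 nm emission ratio; compound autofluorescence subtracted as blank. Displacement expressed relative to pioglitazone.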

[3] = biological target: T2, Peroxisome proliferator-activated receptor gamma (Homo sapiens, UniProt P37231); assay: Displacement of Fluoromone from GST-tagged recombinant human PPARgamma ligand binding domain by LanthaScreen TR-FRET assay
T2 sequence (P37231 whole entry): T1 sequence (whole entry)

[4] = biological target: T2, Peroxisome proliferator-activated receptor gamma; assay: Transactivation of GAL4-fused human PPARgamma ligand binding domain expressed in African green monkey COS7 cells after 42 hrs by dual luciferase reporter gene assay; assay type: cell-based, COS-7

| SMILES | Activity [1] [%] | inhibition [2] [%] | other results |
| --- | --- | --- | --- |
| O=C(CSCc1ccc(Cl)c(Cl)c1)c1ccc(OCc2ccc([N+](=O)[O-])cc2)cc1 | 11.1 |  |  |
| COc1nc(-c2ccc(OCc3ccccc3)cc2OCc2ccc(F)cc2)cc(-c2ccc(C)cc2)c1C#N | 9.5 |  |  |
| CSc1nc(Sc2nnc(-c3cc(C(F)(F)F)cc(C(F)(F)F)c3)[nH]2)cc(Sc2nnc(-c3cc(C(F)(F)F)cc(C(F)(F)F)c3)[nH]2)n1 |  | 76 | EC50 [3]: 5400 nM |
| O=C(CSc1nnc(SCC(=O)NCCSCc2ccco2)s1)NCCSCc1ccco1 | 12.3 |  |  |
| Cc1ccc(Sc2c(C(=O)O)cnc3c2c(C)nn3C)cc1 | 7 |  |  |
| Cc1c(NS(=O)(=O)c2ccc(S(=O)(=O)c3ccccc3)s2)c(=O)n(-c2ccccc2)n1C | 7.8 |  |  |
| Cc1nn(C)c(Cl)c1S(=O)(=O)Nc1ccc(Oc2ccc(F)cc2)cc1 | 3 |  |  |
| COc1ccc(CCNc2ccc(C(F)(F)F)cc2/N=C/c2cc(Cl)cc(Cl)c2O)cc1OC | 9.9 |  |  |
| Cc1[nH]c2ccccc2c1SCc1nnc(SCc2ccccc2)n1C | 9.8 |  |  |
| O=S(=O)(Nc1ccc(Oc2ccc(OC(F)(F)F)cc2)cc1)c1cc(Cl)c(Cl)cc1Cl |  | 45 |  |
| Cc1nc(CSc2nnc(-c3ccc(C(F)(F)F)cc3)n2Cc2ccco2)cs1 | 2.8 |  |  |
| Cc1ccc(S(=O)(=O)n2nc(C)c(Sc3nccn3C)c2C)cc1 | 10.1 |  |  |
| O=S(=O)(Nc1cc(Cc2cc(NS(=O)(=O)c3ccccc3)cc(C(F)(F)F)c2)cc(C(F)(F)F)c1)c1ccccc1 | 23.7 | 99 | EC50 [4]: 3400 nM; EC50 [3]: 600 nM |
| O=S(=O)(c1ccc(Cl)cc1)c1cnn(S(=O)(=O)c2ccc(Cl)cc2Cl)c1-c1ccc(Cl)cc1 |  | 80 | EC50 [3]: 2100 nM |
| Cc1cc(Oc2nc(NCCSC(C)(C)C)nc(Oc3cc(C)c(Cl)c(C)c3)n2)cc(C)c1Cl | 9 |  |  |
| O=C(CN1c2ccccc2Sc2ccccc21)NNC(=S)NCc1ccccc1 | 41.9 | 86 | EC50 [4]: 21700 nM; EC50 [3]: 2800 nM |
| Oc1c(O)c(CN2CCCCC2)c2ccccc2c1CN1CCCCC1 | 2.7 |  |  |
| Cn1ccnc1SCc1nccn1Cc1ccc(Cl)cc1 | 8.1 |  |  |
| CC(C)(CC(=O)O)CC(=O)N1CCCN(c2nccc(C(F)(F)F)n2)CC1 | 9.8 |  |  |
| N#CC(/N=C/c1cc(Cl)cc(Cl)c1O)=C(C#N)/N=C/c1cc(Cl)cc(Cl)c1O |  | 46 |  |
| N#Cc1c(SCc2ccccc2)nc2c(c1/C=C\c1ccccc1)CCC2 | 14.4 |  |  |
| O=S(=O)(CS(=O)(=O)Oc1cc(Cl)cc(Cl)c1)Oc1cc(Cl)cc(Cl)c1 |  | 48 |  |
| O=C(O)c1cn(C2CCCCC2)c2ccccc2c1=O | 12 |  |  |
| Cc1noc(C)c1-c1nc(CS(=O)(=O)Cc2ccc(Cl)cc2)no1 | 12.8 |  |  |
| O=c1n(Cc2ccc(Cl)cc2Cl)c2ccccc2n1Cc1ccc(Cl)cc1Cl | 9.1 |  |  |
| Cc1noc(C)c1-c1noc(CSCc2ccc(Cl)cc2)n1 | 8.4 |  |  |
| CCCc1nc2c(C)cc(-c3nc4ccccc4n3C)cc2n1Cc1ccc(-c2ccccc2C(=O)O)cc1 [TELMISARTAN] |  | 91 | EC50 [3]: 700 nM |
| COc1cc2c(cc1OC)C(/C=C1\SC(C(=O)c3cccs3)=NN1c1ccc(C)cc1)=NCC2 |  | 42 |  |
| COc1ccc(-c2cn3cccc(OCc4ccc(Cl)c(Cl)c4)c3n2)cc1 |  | 60 | EC50 [3]: 3100 nM |
| Cc1ccc(S(=O)(=O)Nc2ccc(Oc3cccnc3)nc2)cc1 | 6 |  |  |
